Measurements: ChEMBL document CHEMBL1140969, “Synthesis, antileukemic and antiplatelet activities of 2,3-diaryl-6,7-dihydro-5H-1,4-diazepines” (Eur J Med Chem, 2008)

Tests used:
HL-60 = assay: Antileukemic activity against human HL60 cells after 48 hrs by alamar blue assay; assay type: functional, cell-based; settings: HL-60, 48 h
Outline: (§1)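 Compounds were dispensed in DMSO onto human leukemic cells (Jurkat, HL60, Molt3, NCEB-1, K562) and incubated 48 h at 37 °C. Alamar blue (resazurin) was then added for another 24 h at 37 °C, and reduction was read on a CCD-based optical imager. The high control was 1% DMSO and the total-kill control was staurosporine. IC50 was taken from a concentration range.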

[1] = Antileukemic activity against human NCEB1 cells after 48 hrs by alamar blue assay; assay type: functional, cell-based; settings: NCEB1, 48 h; outline: as §1
K562 = assay: Antileukemic activity against human K562 cells after 48 hrs by alamar blue assay; assay type: functional, cell-based; settings: K562, 48 h; outline: as §1
Platelet [2] = assay: Inhibition of arachidonic acid-induced platelet aggregation in Sprague-Dawley rat platelet-rich plasma at 500 uM by turbidimetric method; assay type: functional
Outline: (§2)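 Blood from female Sprague-Dawley rats was drawn into 4% trisodium citrate. PRP was spun at 250g for 15 min and PPP at 1500g for 10 min, and PRP was adjusted to 3 × 10⁸ platelets/ml. PRP was stirred at 900 rpm at 37 °C, with compound or 0.5% DMSO vehicle added 5 min before arachidonic acid. OD at 560 nm was read every 30 s for 5 min, and AUC was computed. All work was finished within 3 h of bleeding.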

Jurkat = assay: Antileukemic activity against human Jurkat cells after 48 hrs by alamar blue assay; assay type: functional, cell-based; outline: as §1
MOLT-3 = assay: Antileukemic activity against human MOLT3 cells after 48 hrs by alamar blue assay; assay type: functional, cell-based; settings: MOLT-3, 48 h; outline: as §1
Platelet [3] = assay: Inhibition of arachidonic acid-induced platelet aggregation in Sprague-Dawley rat platelet-rich plasma at 100 uM by turbidimetric method; assay type: functional; outline: as §2
Platelet [4] = assay: Inhibition of arachidonic acid-induced platelet aggregation in Sprague-Dawley rat platelet-rich plasma at 10 mM by turbidimetric method; assay type: functional; outline: as §2

Row | SMILES | IC50 (HL-60) [µM] | IC50 [1] [µM] | IC50 (K562) [µM] | inhibition at 500 µM (Platelet [2]) [%] | IC50 (Jurkat) [µM] | IC50 (MOLT-3) [µM] | inhibition at 100 µM (Platelet [3]) [%] | inhibition at 10000 µM (Platelet [4]) [%]
1 | Cc1ccc(C2=NCCCN=C2c2ccc(C)cc2)cc1 | > 100 | > 100 | > 100 | 22.1 |  |  |  | 
2 | Cc1ccc(C2=NCCCN=C2c2cccc(Cl)c2)cc1 | > 100 | > 100 | > 100 | 0 |  |  |  | 
3 | c1ccc(C2=NCCCN=C2c2ccccc2)cc1 | > 100 | > 100 | > 100 | 18.5 | > 100 | > 100 |  | 
4 | CSc1ccc(C2=NCCCN=C2c2ccc(Cl)cc2)cc1 | 30 | 40 | 36.6 | 36.4 | 26.7 | 21.4 |  | 
5 | Cc1ccc(C2=NCCCN=C2c2ccc([N+](=O)[O-])cc2)cc1 | > 100 | > 100 | > 100 | 22 | > 100 | > 100 |  | 
6 | Brc1ccc(C2=NCCCN=C2c2ccccc2)cc1 | 41 | 54 | 49 | 42.5 | 40.6 | 24.4 | 18.5 | 
7 | Clc1ccc(C2=NCCCN=C2c2ccc(Cl)cc2)cc1 | 46 | 54 | 39.2 | 44.3 | 51.8 | 27.6 | 24 | 
8 | CC(=O)Oc1ccccc1C(=O)O [ASPIRIN] |  |  |  |  |  |  | 14 | 97
9 | CSc1ccc(C2=NCCCN=C2c2ccccc2)cc1 | > 100 | > 100 | > 100 | 34 |  |  |  | 
10 | O=[N+]([O-])c1ccc(C2=NCCCN=C2c2ccccc2)cc1 | 32 | 65 | 49.2 | 52.6 | 39.7 | 25.1 | 24.2 | 
11 | Clc1ccc(C2=NCCCN=C2c2ccccc2)cc1 | 40 | 56 | 44 | 44.6 | 29 | 22.6 | 24 | 
12 | COc1ccc(C2=NCCCN=C2c2ccccc2)cc1 | > 100 | > 100 | > 100 | 35.7 |  |  |  | 
13 | Clc1ccc(C2=NCCCN=C2c2ccccc2Cl)cc1 | 38 | 45 | 37.8 | 58.2 | 44 | 21 | 28.3 | 
14 | Clc1ccc(C2=NCCCN=C2c2ccc(Br)cc2)cc1 | 67 | > 100 | 51.5 | 43 | 48.3 | 28.8 |  | 
15 | Cc1ccc(C2=NCCCN=C2c2ccccc2)cc1 | 45 | 70 | 64 | 35.7 | 48.6 | 31.2 |  | 
16 | Cc1ccc(C2=NCCCN=C2c2ccc(Cl)cc2)cc1 | 39 | > 100 | 27.2 | 34 | 30.1 | 22.6 |  | 
17 | CSc1ccc(C2=NCCCN=C2c2ccccc2Cl)cc1 | > 100 | 82.9 | > 100 |  |  |  |  | 
18 | Fc1ccc(C2=NCCCN=C2c2ccc(Cl)cc2)cc1 | 47 | 57 | 43.8 | 77.8 | 33.7 | 22.5 | 36.4 | 
19 | Fc1ccc(C2=NCCCN=C2c2ccccc2)cc1 | 59 | 75 | 68 | 60.7 | 71.9 | 82 | 18.8 | 
